In ChEMBL document CHEMBL5316332 (J Med Chem, 2023):
The source made the active and inactive calls. The rule behind the calls is not given here.

Columns and labels:
[1] = biological target: T1, TGF-beta receptor type-1 (Homo sapiens) (UniProt P36897); assay: (§1) Inhibition of TGFBR1 (unknown origin) by LanthaScreen TR-FRET assay
T1 sequence (whole entry): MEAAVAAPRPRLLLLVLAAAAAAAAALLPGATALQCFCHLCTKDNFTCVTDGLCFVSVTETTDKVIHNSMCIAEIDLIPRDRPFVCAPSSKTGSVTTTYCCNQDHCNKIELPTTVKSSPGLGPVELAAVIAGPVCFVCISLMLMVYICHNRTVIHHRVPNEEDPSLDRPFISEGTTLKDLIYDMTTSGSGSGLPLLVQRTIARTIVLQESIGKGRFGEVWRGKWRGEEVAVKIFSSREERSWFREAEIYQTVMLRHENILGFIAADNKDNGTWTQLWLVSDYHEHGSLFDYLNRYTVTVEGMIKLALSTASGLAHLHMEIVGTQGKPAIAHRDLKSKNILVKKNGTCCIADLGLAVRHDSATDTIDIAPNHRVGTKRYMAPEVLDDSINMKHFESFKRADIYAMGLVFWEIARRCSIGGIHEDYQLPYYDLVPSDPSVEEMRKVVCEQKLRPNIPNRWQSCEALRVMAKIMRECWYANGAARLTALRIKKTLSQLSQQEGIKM
Method in brief: (§2)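 Outsourced SelectScreen profiling using a LanthaScreen TR-FRET binding format, in which a tight-binding tracer is displaced from the kinase.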

[2] = biological target: Bone morphogenetic protein receptor type-1B (Homo sapiens, UniProt O00238); assay: Inhibition of BMPR1B (unknown origin) by LanthaScreen TR-FRET assay; method in brief: as §2
Activin receptor type-2A = Activin receptor type-2A (Homo sapiens, UniProt P27037); assay: Inhibition of ACVR2A (unknown origin) by LanthaScreen TR-FRET assay; method in brief: as §2
[3] = Metabolic stability in human liver microsomes assessed as half life at 2 uM and mesured upto 60 mins in presence of NADPH by UHPLC-MS analysis; type: ADME, Microsome; conditions: microsomes, 1 h, 2 µM
HEK293T [4] = assay: Inhibition of BMP signalling pathway in BMP2-stimulated human HEK293T cells assessed as decrease in SMAD1 phosphorylation at 25 uM preincubated for 30 mins followed by BMP2 stimulation and measured after 15 mins by Western blot analysis; type: cell-based; conditions: time 45.0 min
Method in brief: (§3)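 HEK293T cells, 3 × 10^5 per well, starved overnight in DMEM with 2 mM glycine and 2% heat-inactivated FBS. Pretreated 30 min with inhibitor, then 5 ng/mL BMP2 for 15 min. Lysed in M-PER with protease inhibitors. Western blot for pSMAD1/5, SMAD1, SMAD5 and GAPDH, quantified by densitometry.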

HEK293T [5] = assay: Inhibition of BMP signalling pathway in BMP2-stimulated human HEK293T cells assessed as decrease in SMAD5 phosphorylation at 25 uM preincubated for 30 mins followed by BMP2 stimulation and measured after 15 mins by Western blot analysis; type: cell-based; conditions: time 45.0 min; method in brief: as §3
HUVEC [6] = assay: Inhibition of BMP signalling pathway in BMP9-stimulated human HUVEC cells assessed as decrease in SMAD1 phosphorylation at 25 uM preincubated for 30 mins followed by BMP2 stimulation and measured after 15 mins by Western blot analysis; type: cell-based; conditions: time 45.0 min
Method in brief: (§4)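 HUVECs, about 3 × 10^5 per well, starved overnight in Kaighn's F-12 with 0.5% FBS and 30 μg/mL endothelial cell growth supplement. Pretreated 30 min with inhibitor, then stimulated with 0.5 ng/mL BMP9. Lysed in M-PER with protease and phosphatase inhibitors. Western blot for pSMAD1/5, SMAD1 and SMAD5, quantified by densitometry.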

HUVEC [7] = assay: Inhibition of BMP signalling pathway in BMP9-stimulated human HUVEC cells assessed as decrease in SMAD5 phosphorylation at 25 uM preincubated for 30 mins followed by BMP2 stimulation and measured after 15 mins by Western blot analysis; type: cell-based; conditions: time 45.0 min; method in brief: as §4
[8] = biological target: T2, Bone morphogenetic protein receptor type-2 (Homo sapiens) (UniProt Q13873); assay: Binding affinity to recombinant C-terminal 6His-tagged human BMPR2 (188 to 517 residues) expressed in Escherichia coli Rosetta assessed as change in melting temperature at 50 uM by SYPRO Orange dye based thermal shift assay
T2 sequence (whole entry): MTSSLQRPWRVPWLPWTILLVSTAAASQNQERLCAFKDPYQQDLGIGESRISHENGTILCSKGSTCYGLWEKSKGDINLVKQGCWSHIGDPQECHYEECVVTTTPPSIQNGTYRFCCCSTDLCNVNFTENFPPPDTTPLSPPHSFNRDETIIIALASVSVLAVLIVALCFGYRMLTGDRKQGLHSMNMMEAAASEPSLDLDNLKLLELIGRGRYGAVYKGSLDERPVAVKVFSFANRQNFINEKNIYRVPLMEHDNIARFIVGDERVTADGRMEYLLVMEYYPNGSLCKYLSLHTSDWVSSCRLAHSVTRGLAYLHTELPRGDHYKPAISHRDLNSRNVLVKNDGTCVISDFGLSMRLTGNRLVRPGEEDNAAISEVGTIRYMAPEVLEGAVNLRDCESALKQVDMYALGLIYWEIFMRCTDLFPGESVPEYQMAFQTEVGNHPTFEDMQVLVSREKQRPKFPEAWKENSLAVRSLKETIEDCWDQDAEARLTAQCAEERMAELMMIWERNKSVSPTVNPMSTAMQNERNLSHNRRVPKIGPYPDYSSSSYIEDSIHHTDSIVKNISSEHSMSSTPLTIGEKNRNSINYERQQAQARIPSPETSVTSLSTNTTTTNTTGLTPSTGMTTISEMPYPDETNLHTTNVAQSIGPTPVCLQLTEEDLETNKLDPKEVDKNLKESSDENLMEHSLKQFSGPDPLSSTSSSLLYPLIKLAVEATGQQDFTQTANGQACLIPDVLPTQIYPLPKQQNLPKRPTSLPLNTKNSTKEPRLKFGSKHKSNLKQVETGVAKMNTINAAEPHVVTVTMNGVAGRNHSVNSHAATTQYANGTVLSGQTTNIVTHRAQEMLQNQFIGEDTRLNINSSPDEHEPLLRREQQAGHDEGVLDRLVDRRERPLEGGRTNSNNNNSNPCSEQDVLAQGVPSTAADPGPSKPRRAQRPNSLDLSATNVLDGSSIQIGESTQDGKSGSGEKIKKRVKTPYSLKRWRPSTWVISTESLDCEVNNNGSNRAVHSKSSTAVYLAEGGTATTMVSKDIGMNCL
Method in brief: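 BMPR2 kinase domain-His (purified by IMAC, anion exchange and size exclusion) at 1 μg per 10 μL reaction in 50 mM Tris–HCl pH 7.5, 150 mM NaCl with SYPRO Orange 5×. Compound at 50 μM. Scanned 20 to 95 °C with fluorescence read every 10 s. Tm from the melt curve; averages of three technical replicates.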

[9] = biological target: Activin receptor type-1-like (Homo sapiens, UniProt P37023); assay: Inhibition of ACVRL1 (unknown origin) by LanthaScreen TR-FRET assay; method in brief: as §2
TGF-beta receptor type-1 = biological target: T3, TGF-beta receptor type-1 (Homo sapiens, UniProt P36897); assay: as §1; method in brief: as §2
T3 sequence (P36897 whole entry): T1 sequence (whole entry)

Sequence of Bone morphogenetic protein receptor type-1B (O00238 whole entry): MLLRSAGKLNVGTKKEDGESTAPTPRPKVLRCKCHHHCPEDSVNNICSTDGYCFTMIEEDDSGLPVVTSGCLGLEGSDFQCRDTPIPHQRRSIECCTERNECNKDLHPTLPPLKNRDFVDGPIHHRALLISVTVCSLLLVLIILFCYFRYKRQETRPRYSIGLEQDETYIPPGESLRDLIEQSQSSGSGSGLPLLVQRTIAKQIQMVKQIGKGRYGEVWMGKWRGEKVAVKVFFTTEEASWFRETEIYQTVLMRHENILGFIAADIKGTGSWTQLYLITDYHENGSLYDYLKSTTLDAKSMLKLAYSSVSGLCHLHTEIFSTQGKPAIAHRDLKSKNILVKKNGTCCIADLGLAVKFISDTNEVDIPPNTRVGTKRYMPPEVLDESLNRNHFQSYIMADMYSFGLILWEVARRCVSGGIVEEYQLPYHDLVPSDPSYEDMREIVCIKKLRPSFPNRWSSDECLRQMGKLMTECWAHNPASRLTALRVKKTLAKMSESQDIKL
Sequence of Activin receptor type-2A (P27037 whole entry): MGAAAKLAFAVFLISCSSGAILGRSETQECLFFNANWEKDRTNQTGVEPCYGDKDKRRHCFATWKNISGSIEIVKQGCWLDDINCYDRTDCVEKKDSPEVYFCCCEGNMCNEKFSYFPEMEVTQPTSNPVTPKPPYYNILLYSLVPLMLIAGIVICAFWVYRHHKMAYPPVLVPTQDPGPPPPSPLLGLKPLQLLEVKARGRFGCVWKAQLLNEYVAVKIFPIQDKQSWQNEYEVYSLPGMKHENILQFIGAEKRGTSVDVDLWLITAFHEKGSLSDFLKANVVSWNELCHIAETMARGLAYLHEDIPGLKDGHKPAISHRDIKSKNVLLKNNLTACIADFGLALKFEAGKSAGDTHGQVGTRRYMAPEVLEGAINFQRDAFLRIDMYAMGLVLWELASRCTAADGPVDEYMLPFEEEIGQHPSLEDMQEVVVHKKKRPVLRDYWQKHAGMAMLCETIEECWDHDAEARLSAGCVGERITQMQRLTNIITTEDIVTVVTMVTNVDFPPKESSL
Sequence of Activin receptor type-1-like (P37023 whole entry): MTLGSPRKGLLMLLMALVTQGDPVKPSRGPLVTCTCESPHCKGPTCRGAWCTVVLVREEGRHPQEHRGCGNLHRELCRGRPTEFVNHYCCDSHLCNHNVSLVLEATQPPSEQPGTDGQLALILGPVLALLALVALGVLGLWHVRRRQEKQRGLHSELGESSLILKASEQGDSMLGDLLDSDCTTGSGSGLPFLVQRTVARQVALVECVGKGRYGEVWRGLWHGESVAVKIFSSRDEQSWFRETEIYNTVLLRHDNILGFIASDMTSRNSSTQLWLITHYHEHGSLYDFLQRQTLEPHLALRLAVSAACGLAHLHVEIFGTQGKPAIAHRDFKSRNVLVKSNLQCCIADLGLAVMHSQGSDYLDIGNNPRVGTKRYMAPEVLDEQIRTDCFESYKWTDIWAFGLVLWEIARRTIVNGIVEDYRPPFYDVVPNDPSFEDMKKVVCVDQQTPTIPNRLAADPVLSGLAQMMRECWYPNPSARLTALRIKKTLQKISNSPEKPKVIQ

Row | SMILES | inhibition [1] | inhibition [2] | inhibition (Activin receptor type-2A) | t1/2 [3] [h] | inhibition (HEK293T [4]) | inhibition (HEK293T [5]) | inhibition (HUVEC [6]) | inhibition (HUVEC [7]) | ΔTm [8] [°C] | IC50 [9] [nM] | IC50 (TGF-beta receptor type-1) [nM] | IC50 [2] [nM]
1 | COc1cnc(Nc2cccc(S(N)(=O)=O)c2)nc1N1CCN(c2ccccc2)C(=O)C1 | inactive | inactive | inactive | 5.08 | Active | Active | Active | Active | – | – | – | –
2 | CNC(=O)CCc1ccc(C(=O)NCc2cccc(N3CCN(c4nc(Nc5cccc(S(N)(=O)=O)c5)ncc4OC)CC3)c2)cc1 | inactive | inactive | inactive | 0.367 | – | – | – | – | 13.9 | – | – | –
3 | CNC(=O)[C@@H]1CC[C@@H](n2c(-c3ccc4cnccc4c3)nc3ccc(C(=O)NCc4cccc(C(N)=O)c4)cc32)C1 | – | – | inactive | – | – | – | – | – | 15.7 | 267 | > 1000 | > 1000
4 | NC(=O)c1cccc(CNC(=O)c2ccc3nc(-c4ccc5cnccc5c4)n(C4CCCC4)c3c2)c1 | – | – | inactive | 1.33 | Active | Active | Active | Active | – | 131 | > 1000 | > 1000
